Assay results taken from ChEMBL document CHEMBL1125074, “Autoxidation of the serotonergic neurotoxin 5,7-dihydroxytryptamine” (J Med Chem, 1990).

Key:
[1] = Dissociation constant (pKa) was determined by spectrophotometric method; type: physicochemical
In short: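 Compound (ca. 0.1 mM) first dissolved in phosphate buffer pH 2.2 (μ = 0.1); UV-visible spectrum recorded, then pH raised in ca. 0.5-unit steps to pH 10 with NaOH, spectrum taken at each step. pKa calculated from the pH-dependent shift in λmax of the two intense UV bands.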

Mus musculus = species: Mus musculus; test: Compound was evaluated for lethal dose against mouse brain; type: toxicity, organism-based; conditions: in vivo
[2] = Pseudo-first-order rate constant was determined in pH 7.4 phosphate buffer in presence 0.5 mM EDTA; type: ADME
[3] = Pseudo-first-order rate constant was determined in pH 7.4 phosphate buffer in presence 50 mM EDTA; type: ADME
[4] = Compound was autooxidized for 2 hour at 37 degree Celsius in pH 7.4 phosphate buffer Pseudo-first-order rate constant; type: ADME; conditions: pH 7.4, 2 h
In short: (§1)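 5,7-DHT (0.5–1.0 mM) autoxidised at 37 °C in pH 7.4 phosphate buffer (μ = 0.2), with air vigorously bubbled through. Loss of 5,7-DHT was followed by HPLC peak area (reversed-phase RP-18; triethylamine/acetic acid mobile phase, pH 3.30; UV detection at 254 nm). The rate constant came from linear ln(peak area) vs time plots over the first 2 h.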

[5] = Compound was autooxidized for 2 hour at 37 degree Celsius in pH 7.4 Pseudo-first-order rate constant; type: ADME; conditions: pH 7.4, 2 h; in short: as §1
[6] = Dissociation constant (pKa) was reported after potentiometric titration with 0.2 mM KOH; type: physicochemical
[7] = Pseudo-first-order rate constant was determined in pH 7.4 phosphate buffer in presence 70 mM EDTA; type: ADME
[8] = Compound was autooxidized for 2 hour at 37 degree Celsius in pH 7.4 phosphate buffer pseudo-first-order rate constant 0.1 mM EDTA; type: ADME; conditions: pH 7.4, 2 h
[9] = Half-life was reported for stability at pH 8; type: physicochemical; conditions: buffer
[10] = Half-life was reported for slow rate of autooxidation reaction; type: ADME

Work on NCCc1c[nH]c2c1C(=O)C(O)=C(C1=C(O)c3[nH]cc(CCN)c3C(=O)C1=O)C2=O yielded a pKa [1] of 6.5.
NCCc1c[nH]c2c1C(=O)C(=O)C=C2O showed an LD50 (Mus musculus) of 21 µg and a pKa [1] of 5.6.
Compound NCCc1c[nH]c2c(O)cc(O)cc12 has a K [2] of 0.017 min⁻¹, a K [3] of 0.014 min⁻¹ and a K [4] of 0.012 min⁻¹. For the same compound, the K [5] was 0.046 min⁻¹, the pKa [6] was 4.8 and the K [7] was 0.015 min⁻¹. For the same compound, the K [8] was 0.012 min⁻¹.
Compound CC1(C)CC=CN1[O] has a half-life [9] of 35 min and a half-life [10] of 1 min.
